{"source": "paper PMC3220747", "about": "(ACS chemical biology, 2011)", "key": {"[1]": {"target": "uPAR·uPA interaction (uPAR binding to uPAATF) (Homo sapiens, UniProt Q03405)", "sequence (Q03405 23-299)": "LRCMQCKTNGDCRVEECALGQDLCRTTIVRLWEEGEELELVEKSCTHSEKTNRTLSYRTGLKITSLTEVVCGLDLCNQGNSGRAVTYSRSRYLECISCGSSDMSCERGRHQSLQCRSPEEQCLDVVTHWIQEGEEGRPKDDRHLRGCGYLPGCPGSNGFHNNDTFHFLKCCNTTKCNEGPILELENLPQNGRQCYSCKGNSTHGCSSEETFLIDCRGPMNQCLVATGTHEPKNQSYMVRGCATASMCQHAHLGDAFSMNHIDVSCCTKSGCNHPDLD", "assay": "Microtiter-based ELISA, uPAR binding to immobilized uPAATF", "settings": "for activity in the ELISA at single concentration: 50 μM; for concentration-dependent inhibition of uPAR binding to uPAATF (ELISA): serial dilutions", "method_in_brief": "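Microtiter wells coated with uPAATF (purified by SP Sepharose […] exchange). Blocking used a 1:1 mix of Superblock in PBS with 0.04 M NaH₂PO₄/0.3 M NaCl buffer. uPAR binding was tested against serial dilutions of test compound. After incubation and washes, bound uPAR was detected with biotinylated antibody uPA1310 in 1% BSA/PBS for 1–2 h.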"}, "[2]": {"target": "uPAR·uPA interaction (suPAR277 and uPAATF) (Homo sapiens, UniProt Q03405)", "sequence (Q03405 23-299)": "as above", "assay": "Surface plasmon resonance", "type": "binding", "settings": "for SPR response with increasing concentration of compound: 5 to 100 μM", "method_in_brief": "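uPA amino-terminal fragment was amine-coupled to a CM5 chip at about 100 RU. Soluble uPAR (residues 1–277, expressed in Drosophila S2 cells) was injected with or without test compound (5–100 μM final, 5% DMSO) in HBS-EP plus 5% DMSO. Flow was 20 μL min⁻¹, with 180 s association and 90 s dissociation, and 5 mM HCl regeneration. DMSO-only protein controls were interleaved. IC50 was estimated from the plots.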"}, "MDA-MB-231 cells [3]": {"system": "MDA-MB-231 cells", "assay": "Transwell", "type": "cell-based, human", "method_in_brief": "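Wells were fibronectin-coated (30 ng μL⁻¹, 4°C overnight). Cells serum-starved 4 h were seeded at 5×10⁴ in 0.1% FBS medium with compound or DMSO in the upper chamber, with 10% FBS RPMI-1640 plus compound or 1% DMSO below, for 8 h at 37°C. Non-migrated cells were scraped off; filters were methanol-fixed 30 min and hematoxylin-stained 1 h. Cells in ten 200× fields were counted and averaged over three independent experiments.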"}, "[4]": {"system": "MDA-MB-231 cells lacking uPAR", "assay": "Invasion assay with siRNA knockdown of uPAR", "type": "cell-based, human", "settings": "MDA-MB-231 with siRNA knockdown of uPAR", "method_in_brief": "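Cells were transfected with uPAR siRNA, control siRNA or transfection reagent alone. After 48 h, knockdown was checked by immunoblot: 20 µg lysate on 12% SDS-PAGE, anti-uPAR probe, actin as loading control. Invasion without or with test compound then used fibronectin-coated transwells, with 0.1% FBS medium above and 10% FBS below, for 16 h at 37°C. Invaded cells were counted.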"}, "[5]": {"target": "uPA binding to uPAR of MDA-MB-231 tumor cells (Homo sapiens, UniProt Q03405)", "sequence (Q03405 23-305 limits assumed)": "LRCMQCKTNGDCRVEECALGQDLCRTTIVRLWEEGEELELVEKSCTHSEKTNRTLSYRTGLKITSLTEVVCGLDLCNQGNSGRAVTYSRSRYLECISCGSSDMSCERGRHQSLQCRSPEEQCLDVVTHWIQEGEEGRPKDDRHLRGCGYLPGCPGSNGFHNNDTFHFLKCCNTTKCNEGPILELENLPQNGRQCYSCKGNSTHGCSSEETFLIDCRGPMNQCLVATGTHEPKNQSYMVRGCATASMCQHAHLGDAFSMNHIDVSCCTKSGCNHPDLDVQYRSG", "assay": "Immunofluorescence imaging of cell surface uPA and uPAR", "type": "cell-based"}, "MDA-MB-231 cells [6]": {"system": "MDA-MB-231 cells", "assay": "Wound healing assay", "type": "cell-based, human", "settings": "MDA-MB-231, 16 h", "method_in_brief": "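Confluent MDA-MB-231 monolayers were scratched with a pipette tip, washed, and cultured in complete medium containing test compound. The gap between wound edges was measured in three random regions immediately after wounding and at 16 h.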"}, "uPAR [7]": {"target": "T1, uPAR (Homo sapiens, UniProt Q03405)", "T1 sequence (Q03405 23-299)": "as the sequence (Q03405 23-299) above", "assay": "Fluorescence polarization", "type": "binding"}, "MDA-MB-231 cells [8]": {"system": "MDA-MB-231 cells", "assay": "Invasion assay", "type": "cell-based, human", "settings": "for number of cells able to invade through the membrane: MDA-MB-231, increasing concentration", "method_in_brief": "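Insert undersides were coated overnight at 4°C with 30 ng μl⁻¹ fibronectin, and filters were equilibrated 2 h in serum-free medium. Cells serum-starved 4 h were seeded at 5×10⁴ in 0.1% FBS medium with compound in the upper chamber, with 10% FBS medium plus compound or DMSO below. After 16 h at 37°C, 5% CO₂, filters were methanol-fixed and hematoxylin-stained. Invaded cells were counted in ten 200× fields.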"}, "uPAR [9]": {"target": "T1, uPAR", "assay": "Direct binding of IPR-456 to uPAR by FP", "settings": "10 μM GFD"}, "MDA-MB-231 cells [10]": {"system": "MDA-MB-231 cells", "assay": "Adhesion assay", "type": "cell-based, human", "method_in_brief": "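Wells coated overnight at 4°C with fibronectin (15 ng μl⁻¹) or vitronectin, then blocked 1 h with 0.5% BSA/PBS. Cells were serum-starved 3 h, trypsinized, and held at 2.5×10⁵ cells ml⁻¹ in 0.1% FBS DMEM with test compound or DMSO for 90 min at 37°C. After three PBS washes, remaining adherent cells were quantified by MTT.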"}, "MDA-MB-231 cells [11]": {"system": "MDA-MB-231 cells", "assay": "Cytotoxicity / cell proliferation", "type": "cell-based, human", "method_in_brief": "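MDA-MB-231 cells were exposed to test compound at the same concentrations and for the same incubation time as the transwell motility assay. MTT was added 2 h before measurement.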"}, "[12]": {"settings": "read-out: IC50, inhibition of uPAATF binding to uPAR (ELISA)"}}, "note": "Entries after “also recorded” stand apart in the source; their conditions may differ. Where two headings read alike, the source gives them in different places.", "data": [{"compound": "CC1CCN(c2cc(Nc3ccc(C(=O)O)cc3)c3c4c(onc24)-c2ccccc2C3=O)CC1", "note": "[IPR-808]", "values": [{"measurement": "activity in the ELISA at single concentration", "setting": "[1]", "result": "strong activity"}, {"measurement": "IC50", "setting": "[1]; [12]", "result": 30, "unit": "µM"}, {"measurement": "concentration-dependent inhibition of uPAR binding to uPAATF (ELISA)", "setting": "[1]", "result": "concentration-dependent inhibition"}]}, {"compound": "CC1CC(C)CN(c2cc(NCCC(=O)O)c3c4c(onc24)-c2ccccc2C3=O)C1", "note": "(stereo not shown) [IPR-763]", "values": [{"measurement": "activity in the ELISA at single concentration", "setting": "[1]", "result": "strong activity"}, {"measurement": "IC50", "setting": "[1]; [12]", "result": 20, "unit": "µM"}, {"measurement": "concentration-dependent inhibition of uPAR binding to uPAATF (ELISA)", "setting": "[1]", "result": "concentration-dependent inhibition"}, {"measurement": "IC50 estimated from SPR plots, compared with ELISA", "setting": "[2]", "result": "nearly identical to those observed in the ELISA"}, {"measurement": "SPR response with increasing concentration of compound", "setting": "[2]", "result": "concentration-dependent decrease in the response"}]}, {"compound": "CC1CC(C)CN(c2cc(Nc3ccccc3C(=O)O)c3c4c(onc24)-c2ccccc2C3=O)C1", "note": "(stereo not shown) [IPR-456, 2-((3-(3,5-Dimethylpiperidin-1-yl)-6-oxo-6H-anthra[1,9-cd]isoxazol-5-yl)amino)benzoic acid]", "values": [{"measurement": "concentration-dependent inhibition of uPAR binding to uPAATF (ELISA)", "setting": "[1]", "result": "complete concentration-dependent inhibition"}, {"measurement": "effect on migration (Boyden chamber)", "setting": "MDA-MB-231 cells [3]", "result": "blocked migration very weakly"}, {"measurement": "effect on invasion of cells lacking uPAR", "setting": "[4]", "result": "no effect on invasion"}, {"measurement": "IC50", "setting": "[5]", "result": 8, "unit": "µM"}, {"measurement": "uPAR immunostaining at the cell surface", "setting": "[5]; MDA-MB-231", "result": "no change in the immunostaining pattern of uPAR"}, {"measurement": "uPA staining at the cell surface", "setting": "[5]; MDA-MB-231, compound added 30 min prior to immunostaining", "result": "significant concentration-dependent reduction of uPA staining"}, {"measurement": "effect on migration (wound healing)", "setting": "MDA-MB-231 cells [6]", "result": "little effect on migration"}, {"measurement": "Ki", "setting": "uPAR [7]", "result": 0.14, "unit": "µM"}, {"measurement": "concentration-dependent displacement of GFD-FAM", "setting": "uPAR [7]; 0.78 μM to 100 μM", "result": "displace GFD-FAM in a concentration-dependent manner"}, {"measurement": "inhibition / binding in initial FP screen", "setting": "uPAR [7]; single concentration of 50 μM", "result": "highest inhibition"}, {"measurement": "inhibition of invasion", "setting": "MDA-MB-231 cells [8]; MDA-MB-231", "result": "about 60%"}, {"measurement": "number of cells able to invade through the membrane", "setting": "MDA-MB-231 cells [8]", "result": "concentration-dependent reduction"}, {"measurement": "change of polarization with increasing uPAR in the presence of GFD", "setting": "uPAR [9]", "result": "no increase in the polarization was detected"}, {"measurement": "effect on cell adhesion", "setting": "MDA-MB-231 cells [10]; fibronectin-coated wells", "result": "no effect on cell adhesion"}, {"measurement": "effect on cell adhesion", "setting": "MDA-MB-231 cells [10]; vitronectin-coated wells", "result": "no effect on cell adhesion"}, {"measurement": "toxicity within the timeframe of the invasion experiment", "setting": "MDA-MB-231 cells [11]; MDA-MB-231, 200 μM", "result": "minimal toxicity"}, {"measurement": "toxicity within the timeframe of the invasion experiment", "setting": "MDA-MB-231 cells [11]; MDA-MB-231, up to 100 μM", "result": "no toxicity"}, {"measurement": "cytotoxicity in the migration assays", "setting": "MDA-MB-231 cells [11]; same concentrations and incubation time as migration assays", "result": "Neither assay exhibited any cell cytotoxicity"}]}, {"compound": "O=C(O)c1cccc(Nc2cc(N3CCCCCC3)c3noc4c3c2C(=O)c2ccccc2-4)c1", "note": "[IPR-803, 3-((3-(Azepan-1-yl)-6-oxo-6H-anthra[1,9-cd]isoxazol-5-yl)amino)benzoic acid]", "values": [{"measurement": "IC50", "setting": "[1]", "result": 10, "unit": "µM"}, {"measurement": "activity in the ELISA at single concentration", "setting": "[1]", "result": "strong activity"}, {"measurement": "concentration-dependent inhibition of uPAR binding to uPAATF (ELISA)", "setting": "[1]", "result": "concentration-dependent inhibition"}, {"measurement": "number of cells able to invade through the membrane", "setting": "MDA-MB-231 cells [8]", "result": "concentration-dependent reduction"}, {"measurement": "effect on cell proliferation / cytotoxicity", "setting": "MDA-MB-231 cells [11]; MDA-MB-231, increasing concentration", "result": "concentration dependent inhibition of MDA-MB-231 cell proliferation; also recorded: some cytotoxicity"}, {"measurement": "IC50", "setting": "[2]", "result": 10, "unit": "µM"}, {"measurement": "IC50 estimated from SPR plots, compared with ELISA", "setting": "[2]", "result": "nearly identical to those observed in the ELISA"}, {"measurement": "SPR response with increasing concentration of compound", "setting": "[2]", "result": "concentration-dependent decrease in the response"}]}]}
